In the RNAGym collection of RNA variant scans (doi:10.1126/science.aae0568) one finds yeast fitness data, which are given here for 38 variants.

To fix the notation:
B1: tRNA (parent)
chain: GUUCCGUUGGCGUAAUGGUAACGCGUCUCCCUCCUAAGGAGAAGACUGCGGGUUCGAGUCCCGUACGGAACG

This sample holds only a part of the variants without activity.

In this data set the parent is B1. As to the kind of experiment: yeast fitness relative to wild type (ratio to wild type); higher = fitter; tRNA-Arg(CCU), competitive growth, 37 C, YPD. The procedure, abridged: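 The tRNA-Arg(CCU) gene variants were made by chemical synthesis with a 3% per-site mutation rate at 69 sites and inserted at the native genomic locus of Saccharomyces cerevisiae. After pooling, the strains were competed in YPD at 37°C for 24 hours in six parallel replicates. Gene amplicons from the start population and each end population were read by 100-nucleotide paired-end sequencing, and Darwinian fitness relative to wild type was taken from genotype frequency changes. Genotypes needed ≥ 100 starting reads, and estimates < 0.5 were set to 0.5.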
Turning to GUUCCGUUGGCGUAAUCGCAACGCGUCUCCCUCCUAAGGAGAAGACUGCGGGUUCGAGUCCCGUACGUAACG, the yeast fitness amounted to 0.569. Consider GUUCCGUUGGCGUAAUCGUAACGCGUCUCCCUCCUAAGGACAAGACUGCGGGUUCGAGUCCCGUACGGAACG, for which the yeast fitness turned out to be 0.664. Under GUUCCGUUGGCGUAAUCCUAAAGCGUCUCCCUCCUAAGGACUAGACUGCGGGUUCGAGUCCCGCACGGAACG stands at most 0.5. Under GUUCCGUUGGCGUAAUCGUAACGCGUCUCCCUCCUAAGGAGAAGACUUCGGGUUCGAGUCCCGUACGGAACG stands at most 0.5.

Consider GUUCCGUUGGCGUAAUCGUAACGCGUCUCCCUCCUAAGGAGAAGACUGCGAGUUCGAGACCCGUAAGGAACG, for which the yeast fitness was at most 0.5. GUUCCGUUGGCGUAAUCGUAACGCGCCCGCCUCCUAAGGAGCAGACUGCGAGUUCGAGUCCCGUACGGAACG: the yeast fitness is at most 0.5. Turning to GUUCCGUUGGCGUAAUCGUAACGCGUCUCCCUCCUAAGCAGAAGACUGCGGGUUCGAGUCCCGUAUGGAUCG, the yeast fitness was at most 0.5.

As to GUUCCGUUGGCGUAAUCGUAACGCGUCUCCCUCCUAAGGAGAAGACUACGGGUUUGAGUCCCGUACGGAACG, the yeast fitness is at most 0.5.

On to GUUCCGUUGGCGUAAUCGUAACGCGUCUCCCUCCUAAGGAGAACACUGCGGGUUCGAGUCCCGUACGGAACG, for which the yeast fitness was found to be 0.58.

Take GUUCCGUUGGCGUAAUCGUAACGCGUCUCCCUCCUAAGGAGAAGACUGCGGGUUCCAGUCCCGUACGAAACG: the yeast fitness is at most 0.5. Turning to GUUCCGUUGGCGUAAUCGUAACGCGUCUCCCUCCUAAGGAGAAGACUGCGGGUUCGAGUCCCGUACAGAACG, the yeast fitness is 0.67. Then GUUCCGUUGGCGUAAUCGUAACGCGUCUCCCUCCUAAGGAGAAGACUGCGGGUUCCACUCCCGUACGGAACG, with at most 0.5. Under GUUCCGUUGGCGUAAUCGCAACGCGUCUCCCUCCUAAGGAGAAGACUGCGGGUUCGAGACCCGUACGGAACG stands at most 0.5; under GUUCCGUUGGCGUAAUCGUAACGCGUCACCCUCCUAAGGAGAAGACUGCGGGUUCGAGUCCCGUACGGAACG, 0.554; under GUUCCGUUGGCGUAAUCCUAAAGCGUCUCCCUCCUAAGGAGAAGACUGCGGGUUCGAGUCUCGUACGGAACG, at most 0.5.

On to GUUCCGUUGGCGUAAUCGUAACGCGUCUCCCUCCUAAGGAGAAGACUACGGGUUCGAGUCCCGUCCGGAACG, for which the yeast fitness turned out to be 0.654. In the case of GUUCCGUUGGCGUAAUCGUAACGCGUCUCCCUCCUAAGGAGAAGACUGCGGGUUUGAGUCCCGUACACAACG, the yeast fitness was at most 0.5. Under GUUCCGUUGGCGUAAUCGUAACGCGGCUCCCUCCUAAGCUGAAGACUGCGGGUUCGAGUCUCGUACGGAACG stands at most 0.5. GUUCCGUUGGCGUAAUCGUAACGCGACUCCCUCCUAAGGAGAAGACUGCGGGUUCGAGUCCCGUACGGCACG: the yeast fitness is at most 0.5. For the variant GUUCCGUUGGCGUAAUCAUAACGCGUUUCCCUCCUAAGGAGAAGAUUGCGGGUUCGAAUCCCGUACGGAACG, the yeast fitness was at most 0.5. For GUUCCGUUGGCGUAAUCGUAACGCGUCUCCCUCCUAAGAAGAAGACUGCGGGUUCGAGUCCCGUACGGAACG, the yeast fitness came out at 0.665. As for GUUCCGUUGGCGUAAUCCUAACGCGUCUCCCUCCUAAGGAGAAGACUGCGAGUUCGAGUCCCGUACGGAACG, the yeast fitness was at most 0.5.

As for GUUCCGUUGGCGUAAUCGUAACGCGUCGCCCUCCUAAGGAGAAGACUACGGGUUCGAGUCCCGUACGGAACG, the yeast fitness is 0.558.

For GUUCCGUUGGCGUAAUCCUAAAGCGUCUCCCUCCUAAGGAGAAGACUGCGGGUUCGAGUACCGUAUGGAACG, the yeast fitness was determined as 0.561.

With GUUCCGUUGGCGUAAUCGAAACGCGUCUCCCUCCUCUGGAGAAGACUGCGGGUUCGAGUCCCGUCCGGAACG, the yeast fitness turned out to be 0.592.

Regarding GUUCCGUUGGCGUAAUCGUAACGCGUCUCCCUCCUAAGGAGAAGACUGCGGAUUCAAGUCCCGUUCGGAGCG, the yeast fitness is at most 0.5. As for GUUCCGUUGGCGUAAUCGUAACGCGUCUCCCUCCUAAGGAGAAGACUGCGGGUUAGAGUACCGUACGGAACG, the yeast fitness was found to be 0.716. Regarding GUUCCGUUGGCGUAAUCGUAACGCCUCUCCCUCCUAAGGAGAAGACUGCGGGUUCGAGUCUCGUACGGAACG, the yeast fitness was at most 0.5. Take GUUCCGUUGGCGUAAUCGUAACGCGCCUCCCUCCUAAGGAGAAGACUGCGGGUUCGAGUCCCGUACGGAACG: the yeast fitness worked out at 0.698. On to GUUCCGUUGGCGUAAUCCUAAAGCGUCCCCCUCCUAAGGAGAAGACUGCGGGUUCGAGUACCGUAUGGAACG, for which the yeast fitness was 0.677. Regarding GUUCCGUUGGCGUAAUCGUAACGCGUCGCCCUCCUAAGGAGAAGACUGCGGGUACGAGUCCUGUACGGACCG, the yeast fitness was at most 0.5. GUUCCGUUGGCGUAAUCGAAACGCGUCUCCCUCCUAAGGAGAAGACUGGGGGUUCGAGUCCCGUAUGGAACG: the yeast fitness was at most 0.5. As to GUUCCGUUGGCGUAAUCCUAAAGCGUCUCCCUCCUAAGGAGAAGACUGCGGGUUCGAGUCCCGUACGGAACG, the yeast fitness is at most 0.5. In the case of GUUCCGUUGGCGUAAUCGUAACGCGUCUCCCUCCUAAGGAGAAGACUGCGGCUUCGAGUCCCGUACGGAACG, the yeast fitness was at most 0.5. For the variant GUUCCGUUGGCGUAAUCGUAACGCGUCUCCCUCCUAAGGAGAAGACUGCGGGUUGGAGUCCCGUACAGCACG, the yeast fitness was at most 0.5. As to GUUCCGUUGGCGUAAUCGUAACGCGUCGCCCUCCUAAGGAGAAGACUGCGGGUACGAGUCCCGUACGGAACG, the yeast fitness is at most 0.5. Under GUUCCGUUGGCGUAAUCGUAACGCGUCUCCCUCCUAAGCAGAAGGCUGCGGGUACGAGUCCCGUACGGAACG stands at most 0.5; under GUUCCGUUGGCGUAAUCCUAACGCGUCUCCCUCCUAAGAAGAAGACUGCGGGUUCGCGUCCCGUACGGAACG, at most 0.5.
